From ChEMBL document CHEMBL5634200, “Discovery of the First Potent DYRK2 Proteolysis Targeting Chimera Degraders” (ACS Med Chem Lett, 2024)
Activity calls are given as the source filed them. No cut-off for these calls is given here.

Key:
[1] = biological target: T1, Protein cereblon/Dual specificity tyrosine-phosphorylation-regulated kinase 2 (Homo sapiens, UniProt Q92630+Q96SW2); assay: PROTAC activity at CRBN/DYRK2 in human HeLa cells assessed as induction of DYRK2 degradation at 10 to 20 uM incubated for 24 hrs by Western blot analysis; format: cell-based; details: dose 10-20 µM
Outline: (§1)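 HeLa cells treated 24 h (one series at 10 and 20 μM, another at 5 and 10 μM); DYRK2 immunoblotted with GAPDH loading reference; band quantitation as mean ± SEM of three independent replicates, one-way ANOVA.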

[2] = biological target: T2, Dual specificity tyrosine-phosphorylation-regulated kinase 2 (Homo sapiens, UniProt Q92630); assay: Binding affinity to DYRK2 (unknown origin) assessed as dissociation constant by SPR analysis
T2 sequence (Q92630 whole entry): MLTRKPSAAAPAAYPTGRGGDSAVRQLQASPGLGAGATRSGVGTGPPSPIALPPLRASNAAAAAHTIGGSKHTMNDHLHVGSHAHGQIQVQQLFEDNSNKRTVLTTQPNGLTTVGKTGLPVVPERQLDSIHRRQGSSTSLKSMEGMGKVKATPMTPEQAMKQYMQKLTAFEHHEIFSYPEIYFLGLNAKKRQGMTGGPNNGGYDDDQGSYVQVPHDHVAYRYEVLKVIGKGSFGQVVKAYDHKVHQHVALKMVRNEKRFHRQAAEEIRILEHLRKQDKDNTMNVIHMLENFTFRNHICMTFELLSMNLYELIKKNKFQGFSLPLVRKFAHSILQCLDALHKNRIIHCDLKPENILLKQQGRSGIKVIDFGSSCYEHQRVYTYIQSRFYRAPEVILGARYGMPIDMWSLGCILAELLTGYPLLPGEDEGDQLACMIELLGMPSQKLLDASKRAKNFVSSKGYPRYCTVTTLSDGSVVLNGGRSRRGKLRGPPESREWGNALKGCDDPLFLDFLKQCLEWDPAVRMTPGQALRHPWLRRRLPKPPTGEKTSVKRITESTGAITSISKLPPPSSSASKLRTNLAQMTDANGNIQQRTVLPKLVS

[3] = biological target: T2, Dual specificity tyrosine-phosphorylation-regulated kinase 2; assay: Inhibition of human recombinant DYRK2 using KKISGRLSPIMTEQ as substrate incubated for 60 mins in the presence of ATP by ADP-Glo kinase assay
[4] = tested on: MDA-MB-231; assay: Antiproliferative activity against human MDA-MB-231 cells assessed as inhibition of cell proliferation by CCK-8 assay; format: functional, cell-based
[5] = biological target: T1, Protein cereblon/Dual specificity tyrosine-phosphorylation-regulated kinase 2; assay: PROTAC activity at CRBN/DYRK2 in human HeLa cells assessed as induction of DYRK2 degradation at 5 to 10 uM incubated for 24 hrs by Western blot analysis; format: cell-based; details: dose 5-10 µM; outline: as §1
[6] = biological target: T1, Protein cereblon/Dual specificity tyrosine-phosphorylation-regulated kinase 2; assay: PROTAC activity at CRBN/DYRK2 in human HeLa cells assessed as reduction in DYRK2 protein level at 5 to 10 uM incubated for 12 hrs by Western blot analysis; format: cell-based; details: dose 5-10 µM
[7] = biological target: T1, Protein cereblon/Dual specificity tyrosine-phosphorylation-regulated kinase 2; assay: PROTAC activity at CRBN/DYRK2 in human MDA-MB-231 cells assessed as increase in ubiquitination of DYRK2 at 10 uM incubated for 12 hrs by coimmunoprecipitation analysis; format: cell-based
Outline: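 MM231 cells pretreated with 10 μM MG132 for 2 h, then compound for 12 h; DYRK2 and ubiquitin examined by co-immunoprecipitation.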

[8] = biological target: T1, Protein cereblon/Dual specificity tyrosine-phosphorylation-regulated kinase 2; assay: PROTAC activity at CRBN/DYRK2 in human MDA-MB-231 cells assessed as reduction of DYRK2 protein level at 5 uM incubated for 12 hrs in presence of 3,5-bis(2-bromobenzylidene)piperidin-4-one by Western blot analysis; format: cell-based
[9] = biological target: T1, Protein cereblon/Dual specificity tyrosine-phosphorylation-regulated kinase 2; assay: PROTAC activity at CRBN/DYRK2 in human MDA-MB-231 cells assessed as decrease in p53 phosphorylation at Ser46 residue at 5 to 20 uM incubated for 12 hrs by Western blot analysis; format: cell-based; details: dose 5-20 µM
Outline: (§2)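 MM231 cells exposed 12 h across 1.25 to 20 μM; phospho-p53 (Ser46) and phospho-c-Myc (Ser62) immunoblotted, GAPDH loading reference; mean ± SEM of three independent replicates, one-way ANOVA.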

[10] = biological target: T1, Protein cereblon/Dual specificity tyrosine-phosphorylation-regulated kinase 2; assay: PROTAC activity at CRBN/DYRK2 in human HeLa cells assessed as decrease in DYRK2 level at 5 uM by Western blot analysis; format: cell-based; details: time 3-24 hrs, TDE = time-dependent effect
Outline: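 HeLa cells held at 5 μM over a time course (3 to 24 h); DYRK2 immunoblot normalised to GAPDH, quantified from three independent replicates, one-way ANOVA.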

[11] = biological target: T1, Protein cereblon/Dual specificity tyrosine-phosphorylation-regulated kinase 2; assay: PROTAC activity at CRBN/DYRK2 in human HeLa cells assessed as induction of DYRK2 degradation at 2.5 to 40 uM incubated for 24 hrs by Western blot analysis; format: cell-based; details: dose 2.5-40 µM
Outline: (§3)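 HeLa cells exposed to graded concentrations for 24 h; DYRK2 Western blot normalised to GAPDH, three independent replicates (mean ± SEM); DC50 derived from concentration series.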

[12] = biological target: T1, Protein cereblon/Dual specificity tyrosine-phosphorylation-regulated kinase 2; assay: PROTAC activity at CRBN/DYRK2 in human MDA-MB-231 cells assessed as decrease in c-Myc phosphorylation at Ser62 residue at 5 to 20 uM incubated for 12 hrs by Western blot analysis; format: cell-based; details: dose 5-20 µM; outline: as §2
[13] = biological target: T1, Protein cereblon/Dual specificity tyrosine-phosphorylation-regulated kinase 2; assay: PROTAC activity at CRBN/DYRK2 in human HeLa cells assessed as induction of DYRK2 degradation incubated for 24 hrs by Western blot analysis; format: cell-based; outline: as §3
[14] = biological target: T1, Protein cereblon/Dual specificity tyrosine-phosphorylation-regulated kinase 2; assay: PROTAC activity at CRBN/DYRK2 in human MDA-MB-231 cells assessed as induction of DYRK2 degradation at 2.5 to 40 uM incubated for 24 hrs by Western blot analysis; format: cell-based; details: dose 2.5-40 µM
Outline: (§4)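 MM231 cells given graded concentrations for 24 h; DYRK2 Western blot with GAPDH loading reference, three independent replicates (mean ± SEM); DC50 taken from concentration–degradation data.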

[15] = biological target: T1, Protein cereblon/Dual specificity tyrosine-phosphorylation-regulated kinase 2; assay: PROTAC activity at CRBN/DYRK2 in human HeLa cells assessed as decrease in DYRK2 level by measuring reduction in fluorescence intensity at 5 to 10 uM incubated for 12 hrs by immunofluorescence based confocal laser scanning microscopy; format: cell-based; details: dose 5-10 µM
Outline: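 HeLa cells treated 5 and 10 μM for 12 h; DYRK2 immunostained, Cy3 fluorescence intensity read by confocal laser scanning microscopy and quantified.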

[16] = biological target: T1, Protein cereblon/Dual specificity tyrosine-phosphorylation-regulated kinase 2; assay: PROTAC activity at CRBN/DYRK2 in human MDA-MB-231 cells assessed as decrease in DYRK2 level at 2.5 to 10 uM incubated for 12 hrs by flow cytometry analysis; format: cell-based; details: dose 5-10 µM, in the assay text read “5 to 10 uM” for “2.5 to 10 uM”
Outline: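 MM231 cells treated 12 h; DYRK2 immunostaining quantified by flow cytometry as FITC-A channel fluorescence intensity.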

[17] = biological target: T1, Protein cereblon/Dual specificity tyrosine-phosphorylation-regulated kinase 2; assay: PROTAC activity at CRBN/DYRK2 in human MDA-MB-231 cells assessed as induction of DYRK2 degradation incubated for 24 hrs by Western blot analysis; format: cell-based; outline: as §4
[18] = biological target: T1, Protein cereblon/Dual specificity tyrosine-phosphorylation-regulated kinase 2; assay: PROTAC activity at CRBN/DYRK2 in human MDA-MB-231 cells assessed as reduction in DYRK2 degradation level at 10 uM preincubated with MG132 for 2 hrs followed by compound addition and further incubated for 12 hrs by Western blot analysis; format: cell-based
Outline: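 MM231 cells pretreated 2 h with 10 μM MG132 (UPS inhibitor) before compound for 12 h; DYRK2 Western blot with GAPDH reference, three independent replicates, one-way ANOVA.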

COc1cc(/C=C/C(=O)CC(=O)/C=C/c2ccc(OC(=O)CCOCCOCCNC(=O)COc3cccc4c3C(=O)N(C3CCC(=O)NC3=O)C4=O)c(OC)c2)ccc1O (centres undefined)
Activity [1]: Active

COc1cc(/C=C/C(=O)CC(=O)/C=C/c2ccc(O)c(OC)c2)ccc1O [CURCUMIN]
Kd [2]: 14.5 µM | IC50 [3]: 0.01 µM | IC50 [4]: > 20 µM

O=C(CN1C/C(=C\c2ccccc2F)C(=O)/C(=C/c2ccccc2F)C1)NCCOCCOCCOCCNc1cccc2c1C(=O)N(C1CCC(=O)NC1=O)C2=O (centres undefined)
Activity [5]: Active

CN1C(=O)CCC(N2C(=O)c3cccc(NCCOCCOCCOCCNC(=O)CN4C/C(=C\c5ccccc5Br)C(=O)/C(=C/c5ccccc5Br)C4)c3C2=O)C1=O (centres undefined)
Activity [6]: inactive

O=C(CN1C/C(=C\c2ccccc2F)C(=O)/C(=C/c2ccccc2F)C1)NCCOCCOCCNc1cccc2c1C(=O)N(C1CCC(=O)NC1=O)C2=O (centres undefined)
Activity [5]: Active

O=C(CN1C/C(=C\c2ccccc2Br)C(=O)/C(=C/c2ccccc2Br)C1)NCCOCCOCCOCCNc1cccc2c1C(=O)N(C1CCC(=O)NC1=O)C2=O (centres undefined)
Activity [7]: Active | Activity [8]: inactive | Activity [9]: Active | Activity [10]: Tde | Kd [2]: 29.7 µM | Activity [5]: Active | Activity [11]: Active | Activity [12]: Active | DC50 [13]: 3.26 µM | Activity [14]: Active | Activity [15]: Active | Activity [16]: Active | DC50 [17]: 1.61 µM | Activity [18]: inactive | IC50 [4]: 9.1 µM

COc1cc(/C=C/C(=O)CC(=O)/C=C/c2ccc(OC(=O)CCOCCOCCOCCNC(=O)COc3cccc4c3C(=O)N(C3CCC(=O)NC3=O)C4=O)c(OC)c2)ccc1O (centres undefined)
Activity [1]: Active

O=C(CN1C/C(=C\c2ccccc2Br)C(=O)/C(=C/c2ccccc2Br)C1)NCCOCCOCCNc1cccc2c1C(=O)N(C1CCC(=O)NC1=O)C2=O (centres undefined)
Activity [5]: Active

O=C(CN1C/C(=C\c2ccccc2Cl)C(=O)/C(=C/c2ccccc2Cl)C1)NCCOCCOCCNc1cccc2c1C(=O)N(C1CCC(=O)NC1=O)C2=O (centres undefined)
Activity [5]: Active

O=C1/C(=C/c2ccccc2Br)CNC/C1=C\c1ccccc1Br
Kd [2]: 7.9 µM | IC50 [3]: 0.024 µM | IC50 [4]: 4.2 µM

O=C(CN1C/C(=C\c2ccccc2Cl)C(=O)/C(=C/c2ccccc2Cl)C1)NCCOCCOCCOCCNc1cccc2c1C(=O)N(C1CCC(=O)NC1=O)C2=O (centres undefined)
Activity [5]: Active
